Measured values from ChEMBL document CHEMBL4706565, “Anti-glioma effects of 2-aminothiophene-3-carboxamide derivatives, ANO1 channel blockers” (Eur J Med Chem, 2020).
Each block holds one molecule with its values, some of them ahead of it. Activity calls are given as the source filed them. No cut-off for these calls is given here.

Columns and labels:
[1] = target: T1, Anoctamin-1 (Homo sapiens) (UniProt Q5XXA6); assay: Inhibition of human ANO1 channel expressed in HEK293 cells at 10 uM incubated for 10 mins by FLIPR assay relative to control; assay type: cell-based
T1 sequence (whole entry): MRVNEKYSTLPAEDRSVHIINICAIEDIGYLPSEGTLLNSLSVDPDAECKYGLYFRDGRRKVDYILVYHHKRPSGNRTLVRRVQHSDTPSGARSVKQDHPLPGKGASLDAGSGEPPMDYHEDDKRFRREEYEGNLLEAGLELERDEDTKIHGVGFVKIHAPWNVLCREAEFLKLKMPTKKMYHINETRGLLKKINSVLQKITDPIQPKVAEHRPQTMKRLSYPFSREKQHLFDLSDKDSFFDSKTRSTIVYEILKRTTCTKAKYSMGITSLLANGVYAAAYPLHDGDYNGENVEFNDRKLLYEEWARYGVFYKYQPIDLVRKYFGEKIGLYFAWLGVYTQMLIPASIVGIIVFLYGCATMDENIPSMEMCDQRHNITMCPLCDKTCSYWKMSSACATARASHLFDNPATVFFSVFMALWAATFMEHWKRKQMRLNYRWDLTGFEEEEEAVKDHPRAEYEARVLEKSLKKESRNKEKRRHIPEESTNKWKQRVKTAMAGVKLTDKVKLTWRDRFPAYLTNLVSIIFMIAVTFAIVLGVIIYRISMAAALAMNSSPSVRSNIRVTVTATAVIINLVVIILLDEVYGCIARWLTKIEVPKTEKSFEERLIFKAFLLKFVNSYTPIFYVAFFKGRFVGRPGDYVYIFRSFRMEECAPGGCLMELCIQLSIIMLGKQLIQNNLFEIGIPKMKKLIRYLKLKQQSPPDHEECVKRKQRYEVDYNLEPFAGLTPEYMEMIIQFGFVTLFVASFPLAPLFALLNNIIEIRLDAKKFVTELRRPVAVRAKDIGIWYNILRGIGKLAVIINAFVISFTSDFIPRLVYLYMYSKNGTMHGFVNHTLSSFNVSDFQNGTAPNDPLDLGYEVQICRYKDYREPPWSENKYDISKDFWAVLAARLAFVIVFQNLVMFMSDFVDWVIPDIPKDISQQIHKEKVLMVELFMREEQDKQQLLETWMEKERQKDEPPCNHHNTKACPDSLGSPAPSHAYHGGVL
Method in brief: (§1)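 HEK293 cells expressing human ANO1, 50,000 cells/well, plated overnight. Loaded with FLIPR Red membrane-potential dye in HEPES-buffered saline (pH 7.4) for 40-60 min at room temperature. Compound added for 10 min at room temperature, final DMSO 0.5%.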

[2] = system: U-251; assay: Antiproliferative activity against human U251 cells overexpressing ANO1 assessed as reduction in cell viability measured after 72 hrs by Celltiter-glo assay; assay type: functional
Method in brief: (§2)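 5.0×10^3 cells/well seeded, overnight, then compounds added as 1:4 serial dilutions in DMSO; viability read after 72 h with CellTiter-Glo luminescence. GI50 from fitted dose-response curves; triplicate wells, SD from three independent experiments. DMEM for U251 and U138, MEM for U87MG, both with 10% FBS and pen/strep, 37 °C, 5% CO2.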

[3] = target: T2, Anoctamin-1 (Homo sapiens, UniProt Q5XXA6); assay: Inhibition of human ANO1 channel expressed in HEK293 cells incubated for 10 mins by FLIPR assay; assay type: cell-based; method in brief: as §1
T2 sequence (Q5XXA6 whole entry): T1 sequence (whole entry)

[4] = system: U-87 MG; assay: Antiproliferative activity against human U87MG cells overexpressing ANO1 assessed as reduction in cell viability measured after 72 hrs by Celltiter-glo assay; assay type: functional, U-87MG ATCC; method in brief: as §2
[5] = target: T3, Anoctamin-1 (Mus musculus, UniProt Q8BHY3); assay: Inhibition of GFP-fused mouse ANO1 channel expressed in HEK293A cells assessed as inhibition of ATP-induced channel current amplitude at membrane potential of +80 mV by patch clamp electrophysiology assay; assay type: cell-based, HEK293-A
T3 sequence (Q8BHY3 whole entry): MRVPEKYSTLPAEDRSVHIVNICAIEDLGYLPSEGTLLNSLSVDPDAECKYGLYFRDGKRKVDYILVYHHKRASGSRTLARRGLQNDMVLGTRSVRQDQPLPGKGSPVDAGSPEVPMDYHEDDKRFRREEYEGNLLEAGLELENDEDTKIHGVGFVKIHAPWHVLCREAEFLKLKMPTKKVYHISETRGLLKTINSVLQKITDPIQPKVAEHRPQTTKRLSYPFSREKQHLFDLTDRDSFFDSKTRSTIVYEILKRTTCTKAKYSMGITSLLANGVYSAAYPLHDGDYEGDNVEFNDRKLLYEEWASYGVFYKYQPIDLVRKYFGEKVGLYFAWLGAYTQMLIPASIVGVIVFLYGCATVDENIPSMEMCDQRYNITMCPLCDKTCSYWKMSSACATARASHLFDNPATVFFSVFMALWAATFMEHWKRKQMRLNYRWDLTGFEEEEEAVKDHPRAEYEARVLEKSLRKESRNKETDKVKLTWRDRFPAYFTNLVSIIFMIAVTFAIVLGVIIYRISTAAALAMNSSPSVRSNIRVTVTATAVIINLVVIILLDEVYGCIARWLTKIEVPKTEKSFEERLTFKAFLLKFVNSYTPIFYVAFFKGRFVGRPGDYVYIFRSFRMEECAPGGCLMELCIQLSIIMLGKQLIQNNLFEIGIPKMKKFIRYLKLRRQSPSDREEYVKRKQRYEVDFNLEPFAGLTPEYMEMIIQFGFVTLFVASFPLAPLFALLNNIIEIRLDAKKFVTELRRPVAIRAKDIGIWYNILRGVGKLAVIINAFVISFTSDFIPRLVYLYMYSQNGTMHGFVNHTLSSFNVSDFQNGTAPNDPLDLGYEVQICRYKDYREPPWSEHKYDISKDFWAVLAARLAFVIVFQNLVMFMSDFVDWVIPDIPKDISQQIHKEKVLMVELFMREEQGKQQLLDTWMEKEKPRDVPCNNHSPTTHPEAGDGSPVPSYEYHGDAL
Method in brief: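 Whole-cell recording at room temperature in HEK293A cells transfected with GFP-mANO1, GFP-mANO2 or GFP-mTTYH1. 1 s ramps from +80 to -80 mV, holding potential -10 mV. For ANO1/ANO2: pipette CsCl 146 mM with Ca-EGTA-NMDG, pH 7.3; bath NaCl-based, pH 7.3. For TTYH1: Tris-aspartate pipette (pH 7.2) and Tris-HCl bath (pH 7.4), with […] and BaCl2 added to block K+ channels, and hypotonic (220 mOsm/kg) bath. Washout recordings assessed reversibility.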

[6] = system: U138-MG; assay: Antiproliferative activity against human U138 cells overexpressing ANO1 assessed as reduction in cell viability measured after 72 hrs by Celltiter-glo assay; assay type: functional; method in brief: as §2
[7] = Antiproliferative activity against mouse primary astrocytes assessed as reduction in cell viability at 100 uM measured after 72 hrs by Celltiter-Glo luminescent assay; assay type: cell-based, Astrocyte
Method in brief: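 Primary astrocytes isolated from adult mouse brain by a previously reported method. 5.0×10^3 cells/well, compound as 1:4 serial DMSO dilutions, CellTiter-Glo viability at 72 h.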

[8] = system: U-251; assay: Inhibition of cell invasion in human U251 cells at 10 uM incubated for 48 hrs by Boyden chamber method; assay type: functional
Method in brief: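 Boyden chamber invasion: U251 cells serum-starved 24 h, then 2.5×10^5 cells seeded in 8-μm ECMatrix-coated transwells. Treated with compound at 1 or 10 μM for 48 h at 37 °C. Invasion ratio from relative fluorescence.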

[9] = system: U-251; assay: Inhibition of cell migration in human U251 cells at 10 uM incubated for 18 hrs by wound healing assay; assay type: functional
Method in brief: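 U251 monolayer, 2.0×10^5 cells/well, plated overnight, then scratched and washed with PBS. Wound area imaged before and after incubation; migration ratio taken from migrated area. One-way ANOVA.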

[10] = system: U-251; assay: Inhibition of colony formation in human U251 cells at 10 uM incubated for 14 days by crystal violet dye based assay; assay type: functional
Method in brief: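 Colonies stained 24 h with crystal violet in methanol/formaldehyde/PBS, washed, extracted with 10% acetic acid and read at A570 nm. Compared against DMSO control.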

[11] = system: U-251; assay: Inhibition of anchorage-independent colony formation in human U251 cells at 100 uM incubated for 14 days by crystal violet staining based soft agar colony formation assay; assay type: functional
Method in brief: (§3)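 Soft agar assay: 2.0×10^3 U251 cells in complete medium with 0.3% agar over a 0.6% bottom agar layer. Treated with compounds at 1-100 μM for 14 days, 37 °C, 5% CO2. Colonies stained with crystal violet for 24 h, whole wells photographed and colonies counted against DMSO control; n = 3.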

[12] = system: U-251; assay: Inhibition of anchorage-independent colony formation in human U251 cells at 10 uM incubated for 14 days by crystal violet staining based soft agar colony formation assay; assay type: functional, cell-based; settings: time 14.0 day; method in brief: as §3
[13] = system: U138-MG; assay: Antiproliferative activity against human U138 cells overexpressing ANO1 assessed as reduction in cell viability at 100 uM measured after 72 hrs by Celltiter-glo assay; assay type: functional; method in brief: as §2
[14] = system: U-251; assay: Inhibition of anchorage-independent colony formation in human U251 cells at 30 uM incubated for 14 days by crystal violet staining based soft agar colony formation assay; assay type: functional, cell-based; settings: time 14.0 day; method in brief: as §3
[15] = system: U-87 MG; assay: Antiproliferative activity against human U87MG cells overexpressing ANO1 assessed as reduction in cell viability at 100 uM measured after 72 hrs by Celltiter-glo assay; assay type: functional, U-87MG ATCC; method in brief: as §2

Compound: NC(=O)c1c(NC(=S)NC(=O)c2cccc(C(F)(F)F)c2)sc2c1CCC2
- inhibition [1]: 26.7%

Compound: Cc1ccccc1NC(=O)c1c(NC(=O)C(F)(F)Br)sc2c1CCCCC2
- inhibition at 72 h, 100 µM [7]: < 50%
- inhibition at 10 µM [8]: 11.7%
- GI50 [2]: 45.3 µM
- inhibition at 10 µM [9]: 16.7%
- GI50 [4]: 48 µM
- IC50 [5]: 0.05 µM
- inhibition ([10]; time 14.0 day): inactive
- GI50 [6]: 29.4 µM
- inhibition ([11]; time 14.0 day): inactive
- inhibition [12]: inactive

Compound: NC(=O)c1c(NC(=S)NC(=O)c2ccco2)sc2c1CCC2
- inhibition [1]: < 10%

Compound: NC(=O)c1c(NC(=O)c2ccco2)sc2c1CCC2
- inhibition [1]: 51.5%

Compound: NC(=O)c1c(NC(=S)NC(=O)c2ccc3c(c2)OCO3)sc2c1CCC2
- inhibition [1]: 16.3%

Compound: COc1cc(OC)cc(C(=O)NC(=S)Nc2sc3c(c2C(N)=O)CCC3)c1
- inhibition [1]: 46.1%

Compound: NC(=O)c1c(NC(=S)NC(=O)c2ccc3c(c2)OCCO3)sc2c1CCC2
- inhibition [1]: 12.3%

Compound: COc1ccccc1/C=N/NC(=O)COc1ccc(Cl)cc1C
- IC50 [5]: 0.03 µM

Compound: NC(=O)c1c(N)sc2c1CCC2
- inhibition [1]: 15.4%

Compound: CC(C)(C)C1CCc2c(sc(NC(=O)c3ccco3)c2C(=O)O)C1 (configuration not stated)
- inhibition at 72 h, 100 µM [7]: < 50%
- inhibition [14]: inactive
- inhibition at 10 µM [8]: 28.3%
- GI50 [2]: 41.9 µM
- inhibition at 10 µM [9]: 34.8%
- IC50 [5]: 1.53 µM
- inhibition at 10 µM ([10]; U-251, 336 h, time 14 day): 72.7%
- GI50 [6]: 89.4 µM
- inhibition at 100 µM [15]: < 50%
- inhibition at 100 µM ([11]; U-251, 336 h, time 14 day): 72.7%
- inhibition [12]: inactive

The next lines start with results.

- inhibition [1]: < 10%
Compound: NC(=O)c1ccsc1N

- inhibition [1]: 70.5%
- GI50 [2]: 24.4 µM
- IC50 [3]: 2.83 µM
- GI50 [4]: 26 µM
- IC50 [5]: 2.63 µM
Compound: NC(=O)c1c(NC(=S)NC(=O)c2ccccc2)sc2c1CCC2
- GI50 [6]: 17.1 µM

- inhibition [1]: < 10%
Compound: NC(=O)c1c(NC(=O)c2ccccc2)sc2c1CCC2

- inhibition [1]: 70.3%
- GI50 [2]: 70.2 µM
- IC50 [3]: 3.09 µM
- GI50 [4]: 82.4 µM
- IC50 [5]: 5.66 µM
Compound: CC(C)(C)C1CCc2c(sc(NC(=S)NC(=O)c3ccccc3)c2C(N)=O)C1 (configuration not stated)
- inhibition at 100 µM [13]: < 50%
- inhibition at 72 h, 100 µM [7]: < 50%

- inhibition [1]: 12.1%
Compound: NC(=O)c1c(NC(=O)c2ccccc2)sc2c1CCCCC2

- inhibition [1]: < 10%
Compound: NC(=O)c1ccsc1NC(=O)c1ccccc1

- inhibition [1]: < 10%
Compound: CC(C)(C)C(=O)Nc1sccc1C(N)=O
